Compound activity as filed in PubChem.
In the library only some 2.7% were active in any assay of this set; here they are far more common.
RAM network inh: inhibitors of the yeast RAM network; S. cerevisiae dse1pr::URA3 reporter, 5-FOA growth OD615, 2 d; analog-sensitive cbk1-as2 kinase mutant strain; inhibition, % at 50 µM; hit rate 1.8% among 190,000; AID 868;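 active means inhibition above a set limit, 3 SD over mean compound inhibition, cut at about 8.4% in these data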;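 further: inhibition rescues growth on 5-FOA so higher OD means more RAM inhibition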
Yeast lifespan up: extends the lifespan of yeast; AID 775; S. cerevisiae growth with nicotinamide, OD615; deaD strain in restrictive glucose medium; hit rate 0.68% among 130,000; inhibition of the nicotinamide effect, % at 10 µM;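 active means inhibition above a set limit, placed 3 SD over the median of all compounds, cut at about 26% in these data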
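System: DeaD-strain S. cerevisiae / Buffer or medium: CSMM-D, restrictive glucose (dextrose) synthetic minimal medium / Probe or stimulus: nicotinamide, 1.5 mM, co-present with compound / Compound: one concentration, 10 µM, DMSO 0.25% / Incubation: 48 h compound exposure at 30 °C, humidified / Technique: optical density (absorbance) at 615 nm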
BB579 growth dn: yeast BB579 growth reduction in restrictive medium; S. cerevisiae BB579 growth, OD615, 48 h; inhibition, % at 10 µM; hit rate 0.51% among 140,000; AID 804;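 active means inhibition above a set limit, 3 SD over the mean compound inhibition, cut at about 44% in these data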
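Test system: S. cerevisiae DeaD strain BB579 yeast; Medium: restrictive CSMM-D medium; Compound: one dose, 10 µM compound with 0.25% DMSO; Incubation: 4 h cell preincubation, 48 h compound exposure, 30 °C humidified; Signal: OD at 615 nm; Benchmarks: amphotericin B at 10 µg/mL as positive control.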
SDO1 yeast rescue: compounds rescuing growth of sdo1-depleted yeast, bone marrow failure model; z-score at 10 µM; hit rate 0.21% among 140,000; S. cerevisiae sdo1-depleted JHY4D growth rescue, OD600 30 h; active compounds read high; pdr5 snq2 efflux-pump mutant strain;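 active means z-score above 3 at both the 24 hr and the 30 hr optical density reads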
Numbers stand for hits; i = inactive; nt = no result given.

SMILES	RAM network inh	Yeast lifespan up	BB579 growth dn	SDO1 yeast rescue
COc1cc(/C=C2/S/C(=N/S(=O)(=O)c3ccccc3)NC2=O)c([N+](=O)[O-])cc1OC	9.4	i	i	i
O=Cc1cc2ccccc2nc1SCc1ccc(Cl)c(Cl)c1	8.6	i	i	i
CC(C)Cn1c(N)c(C(=O)CSc2nc3ccccc3c(=O)n2CCCN2CCOCC2)c(=O)n(C)c1=O	i	nt	nt	nt
Cc1ccc(NC(=O)C2CCN(c3cnccn3)CC2)cc1C	i	nt	nt	nt
Cc1c(O)c2c3c(cccc3c1O)C(=O)N(c1ccccc1)C2=O	i	i	i	i
COc1ccc2c(C)nc(Nc3nc(C)c(C)c(=O)[nH]3)nc2c1	i	i	59.3	i
COCCOc1cc(NC(=O)c2cccc(OC)c2)c(Cl)cc1Cl	i	nt	nt	nt
CC1(NC(=O)C2CCCCC2)CCS(=O)(=O)C1 (stereo not drawn)	i	nt	nt	nt
CN(C(=O)CCl)C1CCCc2ccccc21 (stereo not drawn)	i	nt	nt	nt
COc1cc(CCC(=O)Nc2nnc(-c3cccnc3)s2)cc(OC)c1OC	i	nt	nt	nt
COc1ccc(CCN(C(=S)Nc2ccccc2)C2CC(=O)N(c3ccccc3)C2=O)cc1 (stereo not drawn)	i	i	i	i
COc1ccc(OC)c(Cc2nnc(CCC(=O)N3CCCCC3c3nccs3)o2)c1 (stereo not drawn)	i	nt	nt	nt
CCCCCC1=CCC/C1=N\NC(=O)c1ccc2c(c1)OCO2	i	nt	nt	nt
CCOC(=O)CNc1cccc(C(F)(F)F)c1	i	nt	nt	nt
Cc1ccc(CSc2nc3ccccc3cc2C=O)cc1	10.4	i	i	i
Cn1ncc(C#N)c1/N=C/N1CCOCC1	i	40	i	i
O=C(O)CCC(=O)Nc1sc2c(c1C(=O)Nc1cccc3ccccc13)CCCCC2	i	30.1	i	i
CCC(C)NC(=O)CSc1nnc(-c2c[nH]c3ccccc23)o1 (stereo not drawn)	i	nt	nt	nt
CNC(=O)COC(=O)c1cc(F)c(F)cc1Cl	i	i	i	i
COc1cccc(/C=C/C(=C2/C(=O)N(c3ccccc3)N=C2C)c2ccc(Br)cc2)c1OC	8.7	i	i	i
O=C(c1ccccc1)N1CC(COc2ccccc2)OC(c2ccco2)O1 (stereo not drawn)	i	26.7	i	i
CC(C)CC(=O)CC1(O)C(=O)Nc2ccccc21 (stereo not drawn)	i	nt	nt	nt
CCOc1ccccc1C(=O)Nc1nnc(SCC(=O)Nc2cc(C)on2)s1	i	nt	nt	nt
COc1ccc(-c2cc(C(=O)N3CCN(c4ncccn4)CC3)c3ccccc3n2)c(OC)c1	i	i	59.2	i
CCOC(=O)C1=C(N)OC2=C(C(=O)CCC2)C1c1sccc1C (stereo not drawn)	i	47.4	i	i
SMILES	RAM network inh	Yeast lifespan up	BB579 growth dn	SDO1 yeast rescue
O=C(NC1CCCCC1)N1CCN(Cc2ccco2)CC1	i	nt	nt	nt
COc1ccc(CNC(=O)CSCc2cnn(-c3ccccc3)c2-n2cccc2)cc1	i	i	i	i
COc1ccc(/C(=N\O)c2ncc(C(F)(F)F)cc2Cl)cc1	i	i	i	i
COc1ccc(NC(=S)N2CCC(c3nc4ccccc4o3)CC2)c(OC)c1	i	nt	nt	nt
C[C@@H](C(=O)O)[C@H]1C[C@]1(C)[C@H](NC(=O)OCc1ccccc1)c1ccccc1	i	i	i	i
Cc1nn(-c2ccccc2)c(N)c1N=Nc1ccc(Cl)cc1	10	i	i	i
COc1ccc(OCC(=O)Nc2nonc2NC(=O)COc2ccc(OC)cc2)cc1	i	nt	nt	nt
CCOC(=O)Cn1c(=O)c2c(nc3n2CCN3Cc2ccccc2)n(C)c1=O	i	28.6	i	i
Cc1cccc(-n2c(SCC(=O)N3CC(=O)Nc4ccccc43)nc3ccccc3c2=O)c1C	9.6	i	i	i
Cc1onc(-c2ccccc2)c1C(=O)N1CCN(c2ncccn2)CC1	i	nt	nt	nt
Cc1nn(-c2ccccc2)c(N)c1C(O)(CC(=O)C(F)(F)F)C(F)(F)F (stereo not drawn)	9.0	i	i	i
CN1C(=O)c2ccccc2N(C)C1c1ccc2c(c1)OCO2 (stereo not drawn)	i	i	i	i
COc1ccc(CCNC(=O)CCCn2c(SCC(N)=O)nc3cc4c(cc3c2=O)OCO4)cc1OC	i	nt	nt	nt
CN(C)c1ccc(/C=N/NC(=O)c2sccc2-n2cccc2)cc1	i	nt	nt	nt
C=CCn1c(SCC(=O)N2CCCCC2)nc(O)cc1=O	i	48.1	i	i
NC(N)=N/N=C/c1ccc(OCc2ccc(Cl)cc2)cc1	i	i	77.8	i
CC(C)C(NC(=O)c1ccccc1F)C(=O)Nc1nccs1 (stereo not drawn)	i	nt	nt	nt
O=C(NC1CC1)C1=C[C@H](c2csc3ccccc23)C[C@H](OCCCCO)O1	i	nt	nt	nt
CC12CN3CCN(CC(C3)/C1=N\NC(=O)Nc1cccc(Cl)c1)C2	i	nt	nt	nt
CC(C)COc1ccc(S(=O)(=O)NNC(=O)c2cc3ccccc3o2)cc1	i	i	i	i
O=C(CSCc1cnn(-c2ccccc2)c1-n1cccc1)NCc1ccc2c(c1)OCO2	10.9	i	i	i
CC(=O)c1c(C(C)=O)c(C)n(NC(=O)c2cccnc2)c1C	i	45.8	i	i
CCOC(=O)c1c(/N=C/c2cc(OC)cc([N+](=O)[O-])c2O)sc(C)c1C	9.5	i	i	i
C[C@@H](C(=O)NCc1ccccc1)[C@H]1C[C@]1(C)[C@H](NC(=O)OCc1ccccc1)c1ccccc1	9.5	i	i	i
Cc1ccc(C)n1-c1sc2c(c1C#N)CCCC2	10.1	nt	i	i
SMILES	RAM network inh	Yeast lifespan up	BB579 growth dn	SDO1 yeast rescue
O=C1C=CC2C(c3ccc4c(c3)OCO4)CC1N2Cc1ccccc1 (stereo not drawn)	i	50.2	i	i
CCOC(=O)c1c(NC(=O)c2ccccc2C)sc2c1CC(C)(C)OC2	8.8	i	i	i
CNC(=S)N(CCc1ccc(S(N)(=O)=O)cc1)C1CC(=O)N(c2ccccc2F)C1=O (stereo not drawn)	9.4	nt	nt	nt
Cc1ccc(CN2CCCC(CO)(Cc3ccccc3C)C2)s1 (stereo not drawn)	i	nt	nt	nt
COC(=O)c1ccccc1NC(=S)NC(=O)COc1ccccc1	i	i	i	i
S=C(Nc1ccc(Oc2ccccc2)cc1)NC1CCCCCC1	11	i	56	i
CCOC(=O)c1c(NC(=O)c2ccc(C)cc2)sc2c1CC(C)(C)OC2	10.1	i	i	i
COc1cccc(/C=N/n2nnnc2N)c1OCc1ccccc1Cl	i	nt	i	i
CN1CCN(C(=S)c2cn(Cc3ccc(Br)cc3)c3ccccc23)CC1	i	nt	nt	nt
CCOC(=O)N1CCC(Nc2c(NCCCN3CCN(C4CCCCC4)CC3)c(=O)c2=O)CC1	i	nt	nt	nt
Cc1[nH]n(-c2ccccc2)c(=O)c1N=Nc1ccccc1O	9.9	nt	nt	nt
CCCOc1ccc(-c2nn(-c3ccccc3)cc2/C=C2\SC(N)=NC2=O)cc1	8.8	i	i	i
O=C(NCc1ccccc1)C1=C[C@@H](c2coc3ccccc3c2=O)C[C@@H](OCc2ccc(CO)cc2)O1	8.5	nt	nt	nt
COc1ccccc1NC(=O)c1ccc(NS(=O)(=O)c2ccc(F)c(F)c2F)cc1	i	i	i	i
